The record followed here is ChEMBL document CHEMBL1221339, “Modulation of the inhibitor properties of dipeptidyl (acyloxy)methyl ketones toward the CaaX proteases” (Bioorg Med Chem, 2010).

Test [1] addresses T1, CAAX prenyl protease 2 (Saccharomyces cerevisiae S288c) (UniProt Q03530).
T1 sequence (whole entry): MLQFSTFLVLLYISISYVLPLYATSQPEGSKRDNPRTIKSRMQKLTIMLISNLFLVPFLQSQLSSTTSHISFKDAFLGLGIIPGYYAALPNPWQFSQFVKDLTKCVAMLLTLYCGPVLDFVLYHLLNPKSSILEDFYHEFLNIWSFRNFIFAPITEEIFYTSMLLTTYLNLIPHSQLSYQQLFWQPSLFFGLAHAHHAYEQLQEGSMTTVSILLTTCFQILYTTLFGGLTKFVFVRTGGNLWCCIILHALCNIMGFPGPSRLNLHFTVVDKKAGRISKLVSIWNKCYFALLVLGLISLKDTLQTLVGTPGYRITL
The test can be described thus: Inhibition of Saccharomyces cerevisiae SM3614 Ras converting enzyme 1 at 100 uM after 60 mins by fluorescence based proteolysis assay. In outline:
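Membranes enriched for yeast Rce1p (plasmid pWS479 in SM3614, ste24Δ rce1Δ), 0.25 mg/mL final in 100 mM HEPES pH 7.5, 5 mM MgCl2. Pretreated 15 min at 30 °C with 100 µM compound, then 20 µM quenched ABz-KSKTKC(farnesyl)QLIM added. Fluorescence 320/420 nm read every 30–60 s for 60 min at 30 °C. Initial velocities give % activity vs DMSO. At least 4 replicates.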

Another test relates to Saccharomyces cerevisiae. Description: Inhibition of Saccharomyces cerevisiae SM3614 Ras converting enzyme 1 Ste24 mutant at 100 uM after 60 mins by fluorescence based proteolysis assay. Put shortly:
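Membranes enriched for yeast Ste24p (plasmid pSM1282 in SM3614, ste24Δ rce1Δ), 0.25 mg/mL final in 100 mM HEPES pH 7.5, 5 mM MgCl2. Pretreated 15 min at 30 °C with 100 µM compound, then 20 µM ABz-KSKTKC(farnesyl)VIQL added. Fluorescence 320/420 nm read every 30–60 s for 60 min at 30 °C. Initial velocities give % activity vs DMSO. At least 4 replicates.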

Structures are written as SMILES. Activity calls are given as the source filed them. The rule behind the calls is not given here.

For `CC(C)(C)OC(=O)NCCCC[C@H](NC(=O)[C@H](Cc1ccccc1)NC(=O)OCc1ccccc1)C(=O)O`, the result (in test [1]; in the test on Saccharomyces cerevisiae) was inactive.

Turning to `Cc1cccc(C)c1C(=O)OCC(=O)[C@H](CCCNC(=N)N)NC(=O)[C@H](Cc1ccccc1)NC(=O)OCc1ccccc1`, the outcome (in test [1]; in the test on Saccharomyces cerevisiae) was Active.

Consider `Cc1cc(C)c(C(=O)OCC(=O)[C@H](CCCNC(=N)N)NC(=O)[C@H](Cc2ccccc2)NC(=O)OCc2ccccc2)c(C)c1`, for which the outcome (in test [1]; in the test on Saccharomyces cerevisiae) was Active.

For the compound `N=C(N)NCCC[C@H](NC(=O)[C@H](Cc1ccccc1)NC(=O)OCc1ccccc1)C(=O)COC(=O)c1ccccc1`, the result (in test [1]; in the test with Saccharomyces cerevisiae) was Active.

For the compound `Cc1ccc(C(=O)OCC(=O)[C@H](C)NC(=O)[C@H](Cc2ccccc2)NC(=O)OCc2ccccc2)cc1`, the result (in test [1]; with Saccharomyces cerevisiae) was Active.

On to `N=C(N)NCCC[C@H](NC(=O)[C@H](Cc1ccccc1)NC(=O)OCc1ccccc1)C(=O)COC(=O)c1ccc([N+](=O)[O-])cc1`, for which the result (in test [1]; in the test on Saccharomyces cerevisiae) was Active.

Consider `C[C@H](NC(=O)[C@H](Cc1ccccc1)NC(=O)OCc1ccccc1)C(=O)COC(=O)c1ccc([N+](=O)[O-])cc1`, for which the outcome (in test [1]; in the test on Saccharomyces cerevisiae) was Active.

Turning to `N=C(N)NCCC[C@H](NC(=O)[C@H](Cc1ccccc1)NC(=O)OCc1ccccc1)C(=O)COC(=O)c1c(C(F)(F)F)cccc1C(F)(F)F`, the outcome (in test [1]; in the test with Saccharomyces cerevisiae) was Active.

For `C[C@H](NC(=O)[C@H](Cc1ccccc1)NC(=O)OCc1ccccc1)C(=O)COC(=O)c1ccccc1`, the result (in test [1]; in the test with Saccharomyces cerevisiae) was Active.

`C[C@H](NC(=O)[C@H](Cc1ccccc1)NC(=O)OCc1ccccc1)C(=O)COC(=O)c1c(C(F)(F)F)cccc1C(F)(F)F`: the result (in test [1]; with Saccharomyces cerevisiae) was Active.

Take `NCCCC[C@H](NC(=O)[C@H](Cc1ccccc1)NC(=O)OCc1ccccc1)C(=O)O`: the result (in test [1]; with Saccharomyces cerevisiae) was inactive.

For `COc1ccc(C(=O)OCC(=O)[C@H](C)NC(=O)[C@H](Cc2ccccc2)NC(=O)OCc2ccccc2)cc1`, the result (in test [1]; in the test with Saccharomyces cerevisiae) was Active.

In the case of `CC(C)(C)OC(=O)NCCCC[C@H](NC(=O)[C@H](Cc1ccccc1)NC(=O)OCc1ccccc1)C(=O)CBr`, the outcome (in test [1]; in the test with Saccharomyces cerevisiae) was inactive.

With `COc1ccc(C(=O)OCC(=O)[C@H](CCCNC(=N)N)NC(=O)[C@H](Cc2ccccc2)NC(=O)OCc2ccccc2)cc1`, the outcome (in test [1]; in the test with Saccharomyces cerevisiae) was Active.

Take `CC(=O)N[C@@H](Cc1ccc(O)cc1)C(=O)N[C@@H](Cc1ccccc1)C(=O)N[C@@H](CCCNC(=N)N)C(=O)COC(=O)c1c(C)cccc1C`: the result (in test [1]; in the test on Saccharomyces cerevisiae) was inactive.

For the compound `Cc1ccc(C(=O)OCC(=O)[C@H](CCCNC(=N)N)NC(=O)[C@H](Cc2ccccc2)NC(=O)OCc2ccccc2)cc1`, the result (in test [1]; with Saccharomyces cerevisiae) was Active.

With `Cc1cccc(C)c1C(=O)OCC(=O)[C@H](C)NC(=O)[C@H](Cc1ccccc1)NC(=O)OCc1ccccc1`, the result (in test [1]; in the test on Saccharomyces cerevisiae) was Active.

Consider `Cc1cc(C)c(C(=O)OCC(=O)[C@H](C)NC(=O)[C@H](Cc2ccccc2)NC(=O)OCc2ccccc2)c(C)c1`, for which the outcome (in test [1]; with Saccharomyces cerevisiae) was Active.

Turning to `CC(=O)NC(Cc1ccc(O)cc1)C(=O)N[C@@H](Cc1ccccc1)C(=O)NCC(=O)COC(=O)c1c(C)cccc1C` (single isomer, unassigned), the outcome (in test [1]; in the test with Saccharomyces cerevisiae) was inactive.
